“And” between values parts separate entries of the source, which are not always exact repeats. Identical values can stand only once.
Tested on: HEK-293T
Assay: Multiplex assay against HEK293T
Assay type: toxicity, cell-based
Conditions: human
Procedure, shortened: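 Phenotypes for tubulin, mitochondrial mass and membrane permeability are expressed as per cents of healthy-nucleus cells. Cells were stained live at seeding with Hoechst33342, BioTracker Green Microtubule Cytoskeleton Dye, MitoTracker Red and Annexin V Alexa Fluor 680, then imaged after compound addition on a CQ1 microscope at 37°C and 5% CO2. Machine-learning gating in CellPathfinder separated Hoechst high-intensity objects from normal cells, divided normal cells by nuclear state (healthy, pyknosed, fragmented) and divided pyknosed cells into mitotic or apoptotic.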

[1] = 12 h, 10 µM, compound concentration 10 uM, replicate 1
[2] = 12 h, 10 µM, compound concentration 10 uM, replicate 2
[3] = 24 h, 10 µM, compound concentration 10 uM, replicate 1
[4] = 24 h, 10 µM, compound concentration 10 uM, replicate 2
[5] = 48 h, 10 µM, compound concentration 10 uM, replicate 1
[6] = 48 h, 10 µM, compound concentration 10 uM, replicate 2
[7] = 12 h, 1 µM, compound concentration 1 uM, replicate 1
[8] = 12 h, 1 µM, compound concentration 1 uM, replicate 2
[9] = 24 h, 1 µM, compound concentration 1 uM, replicate 1
[10] = 24 h, 1 µM, compound concentration 1 uM, replicate 2
[11] = 48 h, 1 µM, compound concentration 1 uM, replicate 1
[12] = 48 h, 1 µM, compound concentration 1 uM, replicate 2

## CC(=O)O[C@H]1C(=O)[C@@]2(C)[C@H]([C@H](OC(=O)c3ccccc3)[C@]3(O)C[C@H](OC(=O)[C@H](O)[C@@H](NC(=O)c4ccccc4)c4ccccc4)C(C)=C1C3(C)C)[C@]1(OC(C)=O)CO[C@@H]1C[C@@H]2O [PACLITAXEL]
[1]
  Population Apoptotic (%): 41% and 51%
  Population Fragmented Nuclei (%): 7% and 4%
  Population Healthy Nuclei (%): 74% and 79%
  Population Hoechst High Intensity Objects (%): 16% and 12%
  Population Membrane Permeable-Phenotype (%): 0%
  Population Mitochondria Different-Phenotype (%): 79% and 70%
  Population Mitotic Cells (%): 58% and 48%
  Population Normal (%): 83% and 87%
  Population Pyknosed Nuclei (%): 17% and 15%
  Population Tubulin-Different-Phenotype (%): 11% and 9%
[2]
  Population Apoptotic (%): 56% and 47%
  Population Fragmented Nuclei (%): 5% and 2%
  Population Healthy Nuclei (%): 64% and 75%
  Population Hoechst High Intensity Objects (%): 14%
  Population Mitochondria Different-Phenotype (%): 84% and 85%
  Population Mitotic Cells (%): 43% and 52%
  Population Normal (%): 85%
  Population Pyknosed Nuclei (%): 29% and 22%
  Population Tubulin-Different-Phenotype (%): 16% and 17%
[3]
  Population Apoptotic (%): 35% and 34%
  Population Fragmented Nuclei (%): 10% and 9%
  Population Healthy Nuclei (%): 70% and 73%
  Population Hoechst High Intensity Objects (%): 16% and 14%
  Population Membrane Permeable-Phenotype (%): 0%
  Population Mitochondria Different-Phenotype (%): 72% and 68%
  Population Mitotic Cells (%): 64% and 65%
  Population Normal (%): 83% and 85%
  Population Pyknosed Nuclei (%): 18% and 16%
  Population Tubulin-Different-Phenotype (%): 8% and 7%
[4]
  Population Apoptotic (%): 47% and 55%
  Population Fragmented Nuclei (%): 8% and 7%
  Population Healthy Nuclei (%): 75%
  Population Hoechst High Intensity Objects (%): 15%
  Population Mitochondria Different-Phenotype (%): 82% and 75%
  Population Mitotic Cells (%): 52% and 44%
  Population Normal (%): 84%
  Population Pyknosed Nuclei (%): 17%
  Population Tubulin-Different-Phenotype (%): 16% and 11%
[5]
  Population Apoptotic (%): 29% and 38%
  Population Fragmented Nuclei (%): 15% and 10%
  Population Healthy Nuclei (%): 68% and 75%
  Population Hoechst High Intensity Objects (%): 11% and 10%
  Population Membrane Permeable-Phenotype (%): 0%
  Population Mitochondria Different-Phenotype (%): 64% and 60%
  Population Mitotic Cells (%): 70% and 62%
  Population Normal (%): 88% and 89%
  Population Pyknosed Nuclei (%): 15% and 14%
  Population Tubulin-Different-Phenotype (%): 2% and 6%
[6]
  Population Apoptotic (%): 69% and 57%
  Population Fragmented Nuclei (%): 13%
  Population Healthy Nuclei (%): 70% and 73%
  Population Mitochondria Different-Phenotype (%): 70% and 68%
  Population Mitotic Cells (%): 30% and 42%
  Population Pyknosed Nuclei (%): 19% and 13%
  Population Tubulin-Different-Phenotype (%): 11%

## C[C@H](NC(=O)c1c(C(F)F)nn(C)c1Oc1cccc(C(F)(F)F)c1)c1ccc(C(=O)O)cc1 [PALUPIPRANT]
[7]
  Population Apoptotic (%): 40%
  Population Fragmented Nuclei (%): 6%
  Population Healthy Nuclei (%): 80%
  Population Hoechst High Intensity Objects (%): 7%
  Population Membrane Permeable-Phenotype (%): 0%
  Population Mitochondria Different-Phenotype (%): 44%
  Population Mitotic Cells (%): 59%
  Population Normal (%): 92%
  Population Pyknosed Nuclei (%): 13%
  Population Tubulin-Different-Phenotype (%): 28%
  Total Cell Count: 407
[8]
  Population Apoptotic (%): 27%
  Population Healthy Nuclei (%): 83%
  Population Hoechst High Intensity Objects (%): 5%
  Population Mitochondria Different-Phenotype (%): 60%
  Population Mitotic Cells (%): 72%
  Population Normal (%): 94%
  Population Pyknosed Nuclei (%): 10%
  Total Cell Count: 475
[1]
  Population Apoptotic (%): 38%
  Population Fragmented Nuclei (%): 7%
  Population Healthy Nuclei (%): 76%
  Population Hoechst High Intensity Objects (%): 7%
  Population Membrane Permeable-Phenotype (%): 0%
  Population Mitochondria Different-Phenotype (%): 55%
  Population Mitotic Cells (%): 61%
  Population Normal (%): 92%
  Population Pyknosed Nuclei (%): 16%
  Population Tubulin-Different-Phenotype (%): 40%
  Total Cell Count: 371
[2]
  Population Apoptotic (%): 60%
  Population Fragmented Nuclei (%): 5%
  Population Healthy Nuclei (%): 77%
  Population Hoechst High Intensity Objects (%): 10%
  Population Mitochondria Different-Phenotype (%): 68%
  Population Mitotic Cells (%): 40%
  Population Normal (%): 89%
  Population Pyknosed Nuclei (%): 17%
  Population Tubulin-Different-Phenotype (%): 27%
  Total Cell Count: 293
[9]
  Population Apoptotic (%): 36%
  Population Fragmented Nuclei (%): 9%
  Population Healthy Nuclei (%): 80%
  Population Hoechst High Intensity Objects (%): 5%
  Population Membrane Permeable-Phenotype (%): 1%
  Population Mitochondria Different-Phenotype (%): 27%
  Population Mitotic Cells (%): 63%
  Population Normal (%): 94%
  Population Pyknosed Nuclei (%): 10%
  Population Tubulin-Different-Phenotype (%): 18%
  Total Cell Count: 527
[10]
  Population Apoptotic (%): 46%
  Population Fragmented Nuclei (%): 7%
  Population Healthy Nuclei (%): 83%
  Population Hoechst High Intensity Objects (%): 4%
  Population Membrane Permeable-Phenotype (%): 0%
  Population Mitochondria Different-Phenotype (%): 35%
  Population Mitotic Cells (%): 53%
  Population Normal (%): 95%
  Population Pyknosed Nuclei (%): 9%
  Population Tubulin-Different-Phenotype (%): 19%
  Total Cell Count: 604
[3]
  Population Apoptotic (%): 26%
  Population Fragmented Nuclei (%): 9%
  Population Healthy Nuclei (%): 74%
  Population Hoechst High Intensity Objects (%): 3%
  Population Membrane Permeable-Phenotype (%): 0%
  Population Mitochondria Different-Phenotype (%): 46%
  Population Mitotic Cells (%): 73%
  Population Normal (%): 96%
  Population Pyknosed Nuclei (%): 16%
  Population Tubulin-Different-Phenotype (%): 29%
  Total Cell Count: 465
[4]
  Population Apoptotic (%): 55%
  Population Fragmented Nuclei (%): 7%
  Population Healthy Nuclei (%): 79%
  Population Hoechst High Intensity Objects (%): 7%
  Population Mitochondria Different-Phenotype (%): 52%
  Population Mitotic Cells (%): 44%
  Population Normal (%): 92%
  Population Pyknosed Nuclei (%): 13%
  Population Tubulin-Different-Phenotype (%): 19%
  Total Cell Count: 353
[11]
  Population Apoptotic (%): 25%
  Population Fragmented Nuclei (%): 13%
  Population Healthy Nuclei (%): 79%
  Population Hoechst High Intensity Objects (%): 2%
  Population Membrane Permeable-Phenotype (%): 1%
  Population Mitochondria Different-Phenotype (%): 17%
  Population Mitotic Cells (%): 75%
  Population Normal (%): 97%
  Population Pyknosed Nuclei (%): 7%
  Population Tubulin-Different-Phenotype (%): 13%
  Total Cell Count: 916
[12]
  Population Apoptotic (%): 21%
  Population Fragmented Nuclei (%): 14%
  Population Healthy Nuclei (%): 78%
  Population Hoechst High Intensity Objects (%): 4%
  Population Membrane Permeable-Phenotype (%): 0%
  Population Mitochondria Different-Phenotype (%): 18%
  Population Mitotic Cells (%): 78%
  Population Normal (%): 95%
  Population Pyknosed Nuclei (%): 6%
  Population Tubulin-Different-Phenotype (%): 9%
  Total Cell Count: 867
[5]
  Population Apoptotic (%): 29%
  Population Fragmented Nuclei (%): 18%
  Population Healthy Nuclei (%): 75%
  Population Hoechst High Intensity Objects (%): 1%
  Population Membrane Permeable-Phenotype (%): 1%
  Population Mitochondria Different-Phenotype (%): 24%
  Population Mitotic Cells (%): 70%
  Population Normal (%): 98%
  Population Pyknosed Nuclei (%): 6%
  Population Tubulin-Different-Phenotype (%): 16%
  Total Cell Count: 821
[6]
  Population Apoptotic (%): 28%
  Population Fragmented Nuclei (%): 15%
  Population Healthy Nuclei (%): 77%
  Population Hoechst High Intensity Objects (%): 3%
  Population Membrane Permeable-Phenotype (%): 0%
  Population Mitochondria Different-Phenotype (%): 28%
  Population Mitotic Cells (%): 71%
  Population Normal (%): 96%
  Population Tubulin-Different-Phenotype (%): 17%
  Total Cell Count: 554
